For assay [1], the species on record is Rattus norvegicus. Nature of the assay: Compound was tested for agonist activity in rat isolated uterus assay. Format: functional. The method in brief: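 Uteri from diethylstilbestrol-primed female Sprague-Dawley rats (150-250 g). Peptides were stored lyophilized at -20 °C, with 1 mg/mL stock solutions made weekly and assay dilutions made daily. Tissue was challenged every 12 min. Agonist activity is expressed relative to ANG II = 100%, as mean ± SEM with the number of animals.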

The species entered for assay [2] is Rattus norvegicus. The assay is described as follows: Compound was tested for antagonist activity in rat isolated uterus assay; pA2 is the negative logarithm of the concentration of antagonist that reduces the response to an ED50 dose of angiotensin II to the response to half the ED50 dose. The class given is functional. Particulars: read-out: pA2 (converted). The method in brief:
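Isolated uterus from diethylstilbestrol-primed female Sprague-Dawley rats (150-250 g), challenged every 12 min. Antagonist was given 2 min before an ED50 dose of ANG II. Where antagonism appeared non-competitive, each tissue received a single "pA2 dose" and the ANG II response was measured after 2 min (mean of four determinations). Otherwise values are mean ± SEM (number of animals).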

Square brackets hold non-standard residues; d marks the D form. Peptide text beside a SMILES is read from it. Sar = CNCC(=O)O Bounds are passed on as bounds.

As for `CC[C@H](C)[C@H](NC(=O)[C@H](Cc1ccc(OC)cc1)NC(=O)[C@@H](NC(=O)[C@H](CCCN=C(N)N)NC(=O)CNC)C(C)C)C(=O)N[C@@H](Cc1c[nH]cn1)C(=O)N1CCC[C@H]1C(=O)N[C@@H](Cc1ccccc1)C(=O)O`, the Activity in the assay filed under Rattus norvegicus [1] is less than 0.1%. Moreover, in the assay listed under Rattus norvegicus [2], the Kb was 7.94 nM.
The matching figures for `CC[C@H](C)[C@H](NC(=O)[C@H](Cc1ccc(O)cc1)NC(=O)[C@@H](NC(=O)[C@@H](N)CCCN=C(N)N)C(C)C)C(=O)N[C@@H](Cc1c[nH]cn1)C(=O)N1CCC[C@H]1C(=O)N[C@@H](Cc1c[nH]c2ccccc12)C(=O)O`: less than 0.1% and 200 nM.
For `CC[C@H](C)[C@H](NC(=O)[C@@H]1CCCN1C(=O)[C@H](Cc1c[nH]cn1)NC(=O)[C@@H](NC(=O)[C@H](Cc1ccc(OC)cc1)NC(=O)[C@@H](NC(=O)[C@H](CCCN=C(N)N)NC(=O)CNC)C(C)C)[C@@H](C)CC)C(=O)O` the same measures were less than 0.1% and 63.1 nM.
Turning to `CC[C@H](C)[C@H](NC(=O)[C@H](Cc1ccc(OC)cc1)NC(=O)[C@@H](NC(=O)[C@@H](N)CCCN=C(N)N)C(C)C)C(=O)N[C@@H](Cc1c[nH]cn1)C(=O)N1CCC[C@H]1C(=O)N[C@@H](Cc1ccccc1)C(=O)O`, the Activity in the assay filed under Rattus norvegicus [1] was less than 0.1%. Also, the Kb in the assay listed under Rattus norvegicus [2] was more than 1000 nM.
The matching figures for `CC[C@H](C)[C@H](NC(=O)[C@H](Cc1ccc(OC)cc1)NC(=O)[C@@H](NC(=O)[C@H](CCCN=C(N)N)NC(=O)CNC)C(C)C)C(=O)N[C@@H](Cc1c[nH]cn1)C(=O)N1CCC[C@H]1C(=O)N[C@@H](Cc1c[nH]c2ccccc12)C(=O)O`: less than 0.1% and 79.4 nM.
The matching figures for `CC[C@H](C)[C@H](NC(=O)[C@H](Cc1ccc(OC)cc1)NC(=O)[C@@H](NC(=O)[C@@H](N)CCCN=C(N)N)C(C)C)C(=O)N[C@@H](Cc1c[nH]cn1)C(=O)N1CCC[C@H]1C(=O)N[C@@H](Cc1c[nH]c2ccccc12)C(=O)O`: less than 0.1% and more than 1000 nM.
For `CC[C@H](C)[C@H](NC(=O)[C@@H]1CCCN1C(=O)[C@H](Cc1c[nH]cn1)NC(=O)[C@@H](NC(=O)[C@H](Cc1ccc(OC)cc1)NC(=O)[C@@H](NC(=O)[C@@H](N)CCCN=C(N)N)C(C)C)[C@@H](C)CC)C(=O)O` the same measures were less than 0.1% and more than 1000 nM.
The molecule `CC[C@H](C)[C@H](NC(=O)[C@H](Cc1ccc(O)cc1)NC(=O)[C@@H](NC(=O)[C@H](CCCN=C(N)N)NC(=O)CNC)C(C)C)C(=O)N[C@@H](Cc1c[nH]cn1)C(=O)N1CCC[C@H]1C(=O)N[C@@H](Cc1c[nH]c2ccccc12)C(=O)O` gave an Activity in the assay listed under Rattus norvegicus [1] of less than 0.1%. Further, the Kb in the assay listed under Rattus norvegicus [2] is 20 nM.
The matching figures for `CC[C@H](C)[C@H](NC(=O)[C@@H]1CCCN1C(=O)[C@H](Cc1c[nH]cn1)NC(=O)[C@@H](NC(=O)[C@H](Cc1ccc(O)cc1)NC(=O)[C@@H](NC(=O)[C@H](CCCN=C(N)N)NC(=O)CNC)C(C)C)[C@@H](C)CC)C(=O)O`: less than 0.1% and 2 nM.
Consider `CC[C@H](C)[C@H](NC(=O)[C@H](Cc1c[nH]c2ccccc12)NC(=O)[C@@H](NC(=O)[C@@H](N)CCCN=C(N)N)C(C)C)C(=O)N[C@@H](Cc1c[nH]cn1)C(=O)N1CCC[C@H]1C(=O)N[C@@H](Cc1ccccc1)C(=O)O` (H-RVWIHPF-OH), for which, in the assay filed under Rattus norvegicus [1], the Activity is recorded as less than 0.1%. Also, the Kb in the assay filed under Rattus norvegicus [2] is more than 1000 nM.
The molecule `CC[C@H](C)[C@H](NC(=O)[C@@H]1CCCN1C(=O)[C@H](Cc1c[nH]cn1)NC(=O)[C@@H](NC(=O)[C@H](Cc1c[nH]c2ccccc12)NC(=O)[C@@H](NC(=O)[C@@H](N)CCCN=C(N)N)C(C)C)[C@@H](C)CC)C(=O)O` (H-RVWIHPI-OH) returned an Activity in the assay listed under Rattus norvegicus [1] of less than 0.1%. Further, in the assay listed under Rattus norvegicus [2], the Kb was more than 1000 nM.
For `CC[C@H](C)[C@H](NC(=O)[C@H](Cc1c[nH]c2ccccc12)NC(=O)[C@@H](NC(=O)[C@H](CCCN=C(N)N)NC(=O)CNC)C(C)C)C(=O)N[C@@H](Cc1c[nH]cn1)C(=O)N1CCC[C@H]1C(=O)N[C@@H](Cc1ccccc1)C(=O)O` (H-[Sar]RVWIHPF-OH) the same measures were less than 0.1% and more than 1000 nM.
